Test results as given in ChEMBL document CHEMBL1152965, “Synthesis and in vitro antiplasmodial evaluation of 4-anilino-2-trichloromethylquinazolines” (Bioorg Med Chem, 2009).

Experiments:
[1] = Selectivity index, ratio of IC50 for human K562 cells to IC50 for chloroquine, pyrimethamine and proguanil-resistant Plasmodium falciparum W2; assay type: toxicity, cell-based; settings: K562 cells (cytotoxicity) versus Plasmodium falciparum W2, read-out: Ratio IC50
How it was run: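 SI = K562 IC50 / W2 IC50. Live cells counted by flow cytometry after propidium iodide stain. IC50 by non-linear regression, mean of three independent experiments.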

HepG2 = assay: Cytotoxicity against human HepG2 cells after 72 hrs by MTT assay; assay type: cell-based; settings: HepG2, 72 h
How it was run: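 HepG2 cells plated in RPMI with 10% FBS and grown 24 h, then exposed to a range of compound concentrations for 72 h at 37 °C, 6% CO₂. MTT (5 mg/mL stock) added for 2 h, formazan dissolved in DMSO and read at 570 nm against 630 nm. Viability expressed as percent of untreated control. CC50 taken from the dose-response curve.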

K562 = assay: Cytotoxicity against human K562 cells after 72 hrs by flow cytometry; assay type: cell-based; settings: K562, 72 h
How it was run: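 Chemosensitive K562 subline, late log phase, in phenol-red-free RPMI with 10% serum. Compound range added in duplicate (DMSO <0.5%). After 72 h at 37 °C, 6% CO₂, cells stained with propidium iodide and live cells in a 100 µL sample counted by flow cytometry. IC50 from non-linear regression of dose-response curves, mean of three independent experiments.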

[2] = Selectivity index, ratio IC50 for human HepG2 cells to IC50 for chloroquine, pyrimethamine and proguanil-resistant Plasmodium falciparum W2; assay type: functional
How it was run: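 SI = HepG2 IC50 / W2 IC50. MTT 2 h, formazan dissolved in DMSO, absorbance 570 nm (ref 630 nm). Viability as % of untreated control, IC50 from dose-response curve.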

Plasmodium falciparum = assay: Antimalarial activity as reduced parasitaemia after 48 hrs against chloroquine, pyrimethamine and proguanil-resistant Plasmodium falciparum W2 infected in type A+ human erythrocytes by flow cytometry; assay type: functional, organism-based; settings: W2, 48 h
Leishmania donovani = assay: Antileishmanial activity against Leishmania donovani HOM/IN/01/2001 promastigotes after 72 hrs by flow cytometry; assay type: functional, organism-based; settings: HOM/IN/01/2001, 72 h
How it was run: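 GFP-transfected promastigotes, log phase, in M199 with 10% FCS and 500 µg/mL G418, seeded at 10⁵ parasites/mL. Compounds in DMSO (final <0.5% v/v) added in duplicate over a concentration range. Incubated 72 h at 27 °C.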

Toxoplasma gondii = assay: Antitoxoplasmic activity against Toxoplasma gondii tachyzoites infected in HFF assessed as beta-galactosidase activity after 96 hrs by colorimetric microtiter assay; assay type: functional, organism-based
How it was run: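 Tachyzoites of the PRU-β-Gal strain. 10⁴ HFF cells per well grown to confluence in phenol-red-free RPMI with 10% FCS. Monolayers infected with 2.10³ parasites per well for 3 h, then compounds in DMSO (final <0.5%) added in triplicate. Incubated 96 h at 37 °C, 6% CO₂. CPRG added at 500 µM final for a further 24 h. Read at 570/630 nm, blanked on uninfected wells. IC50 from three independent experiments.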

| Compound | selectivity ratio [1] | IC50 (HepG2) [µM] | IC50 (K562) [µM] | Ratio IC50 [2] | IC50 (Plasmodium falciparum) [µM] | IC50 (Leishmania donovani) [µM] | IC50 (Toxoplasma gondii) [µM] |
| --- | --- | --- | --- | --- | --- | --- | --- |
| COc1cccc(Nc2nc(C(Cl)(Cl)Cl)nc3ccccc23)c1 | 2.3 | 0.5 | 9 | 0.1 | 4 | – | – |
| Clc1cccc(Nc2nc(C(Cl)(Cl)Cl)nc3ccccc23)c1Cl | > 4.3 | > 100 | > 60 | 7.1 | 14 | – | – |
| Clc1ccccc1Nc1nc(C(Cl)(Cl)Cl)nc2ccccc12 | > 10.9 | 25 | > 50 | 5.5 | 4.6 | – | – |
| Clc1ccc(Cl)c(Nc2nc(C(Cl)(Cl)Cl)nc3ccccc23)c1 | > 4.7 | 30 | > 8 | 17.6 | 1.7 | – | – |
| FC(F)(F)c1ccccc1Nc1nc(C(Cl)(Cl)Cl)nc2ccccc12 | 4.1 | 10 | 30 | 1.4 | 7.4 | – | – |
| Clc1ccc(Nc2nc(C(Cl)(Cl)Cl)nc3ccccc23)cc1Cl | 1.8 | 8 | 9 | 1.6 | 5 | – | – |
| COc1ccccc1Nc1nc(C(Cl)(Cl)Cl)nc2ccccc12 | 10 | 60 | 60 | 10 | 6 | – | – |
| CN1CCN(c2nc(C(Cl)(Cl)Cl)nc3ccccc23)CC1 | 11.6 | 75 | 65 | 13.4 | 5.6 | – | – |
| ClC(Cl)(Cl)c1nc(Nc2ccccc2)c2ccccc2n1 | > 4.5 | > 50 | > 50 | >4.5 | 11 | – | – |
| ClC(Cl)(Cl)c1nc(NCc2ccccc2)c2ccccc2n1 | > 7.2 | 13 | > 50 | 1.9 | 6.9 | – | – |
| ClC(Cl)(Cl)c1nc(Nc2ccccc2Br)c2ccccc2n1 | > 10 | > 50 | > 30 | >16.7 | 3 | – | – |
| Cc1ccccc1Nc1nc(C(Cl)(Cl)Cl)nc2ccccc12 | 1.6 | 24 | 11 | 3.4 | 7 | – | – |
| Fc1ccc(Nc2nc(C(Cl)(Cl)Cl)nc3ccccc23)cc1 | > 23.1 | > 50 | > 125 | >9.3 | 5.4 | – | – |
| O=[N+]([O-])c1cccc(Nc2nc(C(Cl)(Cl)Cl)nc3ccccc23)c1 | 1.7 | 10 | 5 | 3.3 | 3 | – | – |
| COc1ccc(Nc2nc(C(Cl)(Cl)Cl)nc3ccccc23)cc1 | 1.3 | 7 | 8 | 1.2 | 6 | – | – |
| Clc1cc(Cl)cc(Nc2nc(C(Cl)(Cl)Cl)nc3ccccc23)c1 | 2.2 | 10 | 9 | 2.5 | 4 | – | – |
| ClC(Cl)(Cl)c1nc(N2CCCC2)c2ccccc2n1 | > 3 | > 250 | > 125 | >6 | 41.5 | – | – |
| Cc1nc(Nc2cccc(Cl)c2)c2ccccc2n1 | 0.5 | 40 | 27 | 0.7 | 55 | – | – |
| Fc1cccc(Nc2nc(C(Cl)(Cl)Cl)nc3ccccc23)c1 | 3.8 | 16 | 15 | 1 | 4 | – | – |
| CCCCNc1nc(C(Cl)(Cl)Cl)nc2ccccc12 | > 3.5 | 16 | > 50 | 1.1 | 14.3 | – | – |

| Compound | selectivity ratio [1] | IC50 (HepG2) [µM] | IC50 (K562) [µM] | Ratio IC50 [2] | IC50 (Plasmodium falciparum) [µM] | IC50 (Leishmania donovani) [µM] | IC50 (Toxoplasma gondii) [µM] |
| --- | --- | --- | --- | --- | --- | --- | --- |
| Clc1ccc(Nc2nc(C(Cl)(Cl)Cl)nc3ccccc23)cc1 | 4.7 | 9 | 14 | 3 | 3 | – | – |
| ClC(Cl)(Cl)c1nc(Nc2ccc(Br)cc2)c2ccccc2n1 | 10 | 10 | 15 | 5.7 | 1.5 | – | – |
| Cc1cccc(Nc2nc(C(Cl)(Cl)Cl)nc3ccccc23)c1 | 3.9 | 12 | 9 | 5.2 | 2.3 | – | – |
| ClC(Cl)(Cl)c1nc(N2CCOCC2)c2ccccc2n1 | > 8.4 | 63 | > 125 | >2 | 14.9 | – | – |
| O=[N+]([O-])c1ccc(Nc2nc(C(Cl)(Cl)Cl)nc3ccccc23)cc1 | 1.8 | 6 | 5 | 2.1 | 2.8 | – | – |
| Clc1cccc(Cl)c1Nc1nc(C(Cl)(Cl)Cl)nc2ccccc12 | 0.5 | 23 | 10 | 1.1 | 21.9 | – | – |
| Fc1ccccc1Nc1nc(C(Cl)(Cl)Cl)nc2ccccc12 | 3.3 | 10 | 30 | 1.1 | 9 | – | – |
| ClC(Cl)(Cl)c1nc(NC2CCCCCC2)c2ccccc2n1 | > 9.8 | 19 | > 50 | 3.7 | 5.1 | – | – |
| ClC(Cl)(Cl)c1nc(Nc2cccc3ccccc23)c2ccccc2n1 | 0.8 | 15 | 5 | 2.5 | 6 | – | – |
| FC(F)(F)Oc1ccc(Nc2nc(C(Cl)(Cl)Cl)nc3ccccc23)cc1 | 2.1 | 6 | 6 | 2.1 | 2.9 | – | – |
| O=[N+]([O-])c1ccccc1Nc1nc(C(Cl)(Cl)Cl)nc2ccccc12 | > 20 | > 100 | > 60 | >33.3 | 3 | – | – |
| FC(F)(F)c1cc(Nc2nc(C(Cl)(Cl)Cl)nc3ccccc23)cc(C(F)(F)F)c1 | 3.3 | 3 | 10 | 1 | 3 | – | – |
| Cc1nc(Nc2cccc(C(F)(F)F)c2)c2ccccc2n1 | 0.2 | 20 | 10 | 0.5 | 42.5 | – | – |
| Cc1ccc(Nc2nc(C(Cl)(Cl)Cl)nc3ccccc23)cc1 | 2.5 | 8 | 6 | 3.3 | 2.4 | – | – |
| FC(F)(F)c1ccc(Nc2nc(C(Cl)(Cl)Cl)nc3ccccc23)cc1 | 2.5 | 6 | 4 | 3.8 | 1.6 | – | – |
| C[C@@H]1[C@H](O)[C@@H](C)/C=C/C=C/C=C/C=C/C=C/C=C/C=C/[C@H](O[C@@H]2O[C@H](C)[C@@H](O)[C@H](N)[C@@H]2O)C[C@@H]2O[C@](O)(C[C@@H](O)C[C@@H](O)[C@H](O)CC[C@@H](O)C[C@@H](O)CC(=O)O[C@H]1C)C[C@H](O)[C@H]2C(=O)O [AMPHOTERICIN B] | – | 10 | 17 | – | – | 0.08 | – |
| CCN(CC)CCCC(C)Nc1ccnc2cc(Cl)ccc12 (centres undefined) [CHLOROQUINE] | – | – | 32 | – | – | – | – |
| COc1cccc2c1C(=O)c1c(O)c3c(c(O)c1C2=O)C[C@@](O)(C(=O)CO)C[C@@H]3O[C@H]1C[C@H](N)[C@H](O)[C@H](C)O1 [DOXORUBICIN] | – | 0.2 | 0.06 | – | – | – | – |
| C[C@H]1c2cccc(O)c2C(=O)C2=C(O)[C@]3(O)C(=O)C(C(N)=O)=C(O)[C@@H](N(C)C)[C@@H]3[C@@H](O)[C@@H]21.O [DOXYCYCLINE] | 2.3 | 20 | 15 | 3.1 | 6.5 | – | – |
| CCc1nc(N)nc(N)c1-c1ccc(Cl)cc1 [PYRIMETHAMINE] | – | 30 | 5 | – | – | – | 2 |
